According to ChEMBL document CHEMBL4814013, “Scaffold repurposing of fendiline: Identification of potent KRAS plasma membrane localization inhibitors” (Eur J Med Chem, 2021):
Activity calls are given as the source filed them. The rule behind the calls is not given here.

How the values were obtained:
MEF [1] = test: Antiproliferative activity against mouse MEF cells expressing KRAS G12V mutant assessed as reduction in cell growth incubated for 72 hrs by CyQuant proliferation assay; assay type: functional, cell-based
Outline: (§1)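 Cells seeded in 96-well plates; after 24 h fresh growth medium with 0.1% DMSO vehicle or drug added (highest dose 30 µM for cancer lines), grown 72 h at 37 °C, 5% CO2. Live cell number measured by CyQUANT fluorescence. IC50 from three independent experiments. MEFs were isogenic lines carrying oncogenic BRAF or KRAS.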

MEF [2] = test: Cytotoxicity against mouse MEF cells expressing BRAF V600E mutant and wild type KRAS assessed as reduction in cell growth incubated for 72 hrs by CyQuant proliferation assay; assay type: functional, cell-based; outline: as §1
[3] = biological target: T1, Sphingomyelin phosphodiesterase (Homo sapiens) (UniProt P17405); test: Inhibition of human GFP-tagged ASM expressed in dog MDCK cells using sphingomyelin as substrate at 5 uM incubated for 48 hrs by Amplex Red dye based fluorescence analysis; assay type: cell-based
T1 sequence (whole entry): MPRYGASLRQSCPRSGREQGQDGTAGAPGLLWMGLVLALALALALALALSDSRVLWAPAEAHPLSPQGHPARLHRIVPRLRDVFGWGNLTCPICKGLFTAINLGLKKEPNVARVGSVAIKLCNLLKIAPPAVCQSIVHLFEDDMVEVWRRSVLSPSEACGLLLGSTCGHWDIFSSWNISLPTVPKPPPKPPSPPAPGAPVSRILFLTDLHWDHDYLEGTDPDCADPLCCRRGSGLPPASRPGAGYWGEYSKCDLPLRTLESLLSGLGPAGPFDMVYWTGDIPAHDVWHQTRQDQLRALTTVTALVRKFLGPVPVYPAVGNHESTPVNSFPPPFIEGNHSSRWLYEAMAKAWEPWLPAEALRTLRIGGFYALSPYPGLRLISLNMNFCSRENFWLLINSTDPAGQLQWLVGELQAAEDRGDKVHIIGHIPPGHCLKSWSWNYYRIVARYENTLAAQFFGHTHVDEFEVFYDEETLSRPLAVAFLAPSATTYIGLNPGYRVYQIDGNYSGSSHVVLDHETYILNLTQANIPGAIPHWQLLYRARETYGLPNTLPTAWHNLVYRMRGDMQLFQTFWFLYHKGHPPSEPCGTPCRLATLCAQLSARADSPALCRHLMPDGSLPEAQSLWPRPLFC
Outline: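 MDCK cells stably expressing human SMPD1-GFP treated 48 h at 5 µM. Whole-cell lysate, made without DTT, mixed with 50 mM sodium acetate pH 5.0 plus sphingomyelin and held 1 h at 37 °C. pH then raised to 7.4 with Amplex Red mix (100 µM Amplex Red, 2 U/mL HRP, 0.2 U/mL choline oxidase, 8 U/mL alkaline phosphatase, 100 mM Tris pH 8.0), 60 min at 37 °C. Fluorescence read at Ex 540/Em 590 nm. Controls: 0.1 U/mL SMase (positive), buffer alone (negative).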

MDCK [4] = test: Inhibition of ASM in dog MDCK cells co-expressing recombinant full length mGFP-tagged KRAS G12V mutant and mCherry-CAAX assessed as reduction in plasma membrane localization of KRAS mutant incubated for 48 hrs by confocal microscopic analysis relative to control; assay type: cell membranes; conditions: Canis lupus familiaris
Outline: (§2)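 MDCK cells stably co-expressing mGFP-KRAS G12V or mGFP-LactC2 with mCherry-CAAX (HRAS 179–189 C181S/C184S) grown on coverslips in DMEM/10% FBS. Treated 48 h with 0.1% DMSO or graded drug, fixed in 4% paraformaldehyde, then quantitative confocal imaging. Mislocalization scored as the Manders fraction of mCherry-CAAX co-localizing with the GFP probe. IC50 and Emax from three independent experiments.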

[5] = Antiproliferative activity against human MPANC96 cells expressing KRAS mutant assessed as reduction in cell growth incubated for 72 hrs by CyQuant proliferation assay; assay type: functional, cell-based; conditions: MPANC96, 72 h; outline: as §1
BXPC-3 = test: Antiproliferative activity against human BXPC-3 cells expressing wild type KRAS assessed as reduction in cell growth incubated for 72 hrs by CyQuant proliferation assay; assay type: functional, cell-based; conditions: BXPC-3, 72 h; outline: as §1
MDCK [6] = test: Cytotoxicity against dog MDCK cells at 30 uM; assay type: functional, cell-based; conditions: Canis lupus familiaris
MIA PaCa-2 = test: Antiproliferative activity against human MIA PaCa-2 cells expressing KRAS mutant assessed as reduction in cell growth incubated for 72 hrs by CyQuant proliferation assay; assay type: functional, cell-based; conditions: MIA PaCa-2, 72 h; outline: as §1
MEF [7] = test: Antiproliferative activity against mouse MEF cells expressing KRAS G12D mutant assessed as reduction in cell growth incubated for 72 hrs by CyQuant proliferation assay; assay type: functional, cell-based; outline: as §1
MDCK [8] = test: Inhibition of ASM in dog MDCK cells co-expressing recombinant full length GFP-tagged LactC2 and mCherry-CAAX assessed as reduction in plasma membrane localization of LactC2 incubated for 48 hrs by confocal microscopic analysis; assay type: cell membranes; conditions: Canis lupus familiaris; outline: as §2
MDCK [9] = test: Reduction in expression of human GFP-tagged ASM transfected in dog MDCK cells at 5 uM incubated for 48 hrs by western blot analysis; assay type: functional, cell-based; conditions: Canis lupus familiaris
Outline: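 SMPD1-GFP-expressing MDCK cells treated 48 h with 5 µM compound, washed in cold PBS and lysed in Tris pH 7.5 buffer with NaF, EGTA, DTT, vanadate, 1% NP40 and protease inhibitors. 20 µg of protein resolved by SDS-PAGE and immunoblotted. Signals detected by enhanced chemiluminescence and quantified by densitometry.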

NCI-H1975 = test: Antiproliferative activity against human NCI-H1975 cells expressing wild type KRAS assessed as reduction in cell growth incubated for 72 hrs by CyQuant proliferation assay; assay type: functional, cell-based; conditions: NCI-H1975, 72 h; outline: as §1
ESS-1 = test: Antiproliferative activity against human ESS-1 cells expressing wild type KRAS assessed as reduction in cell growth upto 30 uM incubated for 72 hrs by CyQuant proliferation assay; assay type: functional, cell-based; conditions: dose microM <=30, time 72.0 hrs; outline: as §1
[10] = Inhibition of ASM in dog MDCK cells co-expressing recombinant full length mGFP-tagged KRAS G12V mutant and mCherry-CAAX assessed as reduction in plasma membrane localization of KRAS mutant incubated for 48 hrs by confocal microscopic analysis; assay type: cell membranes, Canis lupus familiaris; outline: as §2
[11] = Antiproliferative activity against human MOH cells expressing KRAS mutant assessed as reduction in cell growth incubated for 72 hrs by CyQuant proliferation assay; assay type: functional, cell-based; outline: as §1
KLE = test: Antiproliferative activity against human KLE cells expressing wild type KRAS assessed as reduction in cell growth upto 30 uM incubated for 72 hrs by CyQuant proliferation assay; assay type: functional, cell-based; conditions: dose microM <=30, time 72.0 hrs; outline: as §1
HEC-1B cell line = test: Antiproliferative activity against human HEC-1B cells expressing mutant KRAS assessed as reduction in cell growth incubated for 72 hrs by CyQuant proliferation assay; assay type: functional, cell-based; outline: as §1
NCI-H1299 = test: Antiproliferative activity against human NCI-H1299 cells expressing wild type KRAS assessed as reduction in cell growth incubated for 72 hrs by CyQuant proliferation assay; assay type: functional, cell-based; conditions: NCI-H1299, 72 h; outline: as §1
Caco-2 = test: Antiproliferative activity against human Caco-2 cells expressing wild type KRAS assessed as reduction in cell growth incubated for 72 hrs by CyQuant proliferation assay; assay type: functional, cell-based; conditions: Caco-2, 72 h; outline: as §1
Ishikawa = test: Antiproliferative activity against human Ishikawa cells expressing wild type KRAS assessed as reduction in cell growth incubated for 72 hrs by CyQuant proliferation assay; assay type: functional, cell-based; outline: as §1
NCI-H522 = test: Antiproliferative activity against human NCI-H522 cells expressing wild type KRAS assessed as reduction in cell growth incubated for 72 hrs by CyQuant proliferation assay; assay type: functional, cell-based; conditions: NCI-H522, 72 h; outline: as §1
SK-CO-1 = test: Antiproliferative activity against human SK-CO-1 cells expressing mutant KRAS assessed as reduction in cell growth incubated for 72 hrs by CyQuant proliferation assay; assay type: functional, cell-based; conditions: SK-CO-1, 72 h; outline: as §1
MDCK [12] = test: Inhibition of ASM in dog MDCK cells co-expressing recombinant full length mGFP-tagged KRAS G12V mutant and mCherry-CAAX assessed as reduction in plasma membrane localization of KRAS mutant at 1 uM incubated for 48 hrs followed by incubation with recombinant ASM in continued presence of compound for 60 mins by confocal microscopic analysis; assay type: cell membranes; conditions: Canis lupus familiaris, time 49.0 hrs
Outline: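 MDCK cells stably co-expressing mGFP-KRAS G12V and mCherry-CAAX seeded on glass coverslips and grown 48 h with or without compound. Medium then replaced with fresh medium containing 2 units/mL recombinant ASM, drug continued, for 60 min. Cells mounted in mowiol and imaged by confocal microscopy. Mislocalization scored by Manders coefficient.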

Caenorhabditis elegans = test: In vivo inhibition of KRAS signaling in Caenorhabditis elegans lin-1 L1 harboring let60 […] mutant assessed as reduction in multi-vulva phenotype measured after 4 to 5 days culturing in buffer containing Escherichia coli OP50 by DIC/Nomarski microscopic analysis; assay type: functional, organism-based; conditions: dose 0.1-30 µM, time 4-5 day
Outline: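 let-60 (n1046) or lin-1 L1 larvae cultured in M9 buffer with E. coli OP50 plus DMSO vehicle or compound at 0.1, 0.3, 1, 3, 10 or 30 µM. After 4–5 days, adults were scored for multi-vulva by DIC/Nomarski microscopy.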

HEC-1-A = test: Antiproliferative activity against human HEC-1-A cells expressing mutant KRAS assessed as reduction in cell growth incubated for 72 hrs by CyQuant proliferation assay; assay type: functional, cell-based; outline: as §1
NCI-H23 = test: Antiproliferative activity against human NCI-H23 cells expressing mutant KRAS assessed as reduction in cell growth incubated for 72 hrs by CyQuant proliferation assay; assay type: functional, cell-based; conditions: NCI-H23, 72 h; outline: as §1

SMILES | Emax (MDCK [4]) | IC50 [5] [µM] | IC50 (BXPC-3) [µM] | Activity (MDCK [6]) | IC50 (MIA PaCa-2) [µM] | IC50 (NCI-H1975) [µM] | IC50 [11] [µM] | IC50 (HEC-1B cell line) [µM] | IC50 (NCI-H1299) [µM] | IC50 (Caco-2) [µM] | IC50 (Ishikawa) [µM] | IC50 (NCI-H522) [µM] | IC50 (SK-CO-1) [µM] | also measured
COc1ccc([C@@H](C)N(CC=C(c2ccccc2)c2ccccc2)CCN2CCN(C)CC2)cc1 | 0.75 | 4.2 | 5.7 | Active | 3 | > 30 | 3.7 | 3.3 | 8.2 | 5.1 | > 30 | 28.2 | 3.3 | IC50 (MEF [1]): 2.7 µM; IC50 (MEF [2]): 7.5 µM; inhibition [3]: Active; IC50 (MEF [7]): 3.7 µM; inhibition (MDCK [8]): Active; inhibition (MDCK [9]): Active; Activity (ESS-1): inactive; IC50 [10]: 0.1 µM; Activity (KLE): inactive; inhibition (MDCK [12]): inactive; inhibition (Caenorhabditis elegans): Dose-Dependent Effect
COc1ccc([C@@H](C)N(CC=C(c2ccccc2)c2ccccc2)CC=C(c2ccccc2)c2ccccc2)cc1 | 0.74 | > 30 | > 30 | inactive | > 30 | > 30 | > 30 | > 30 | > 30 | > 30 | > 30 | > 30 | > 30 | IC50 (HEC-1-A): > 30 µM; IC50 (NCI-H23): > 30 µM
